According to ChEMBL document CHEMBL2390882, “Synthesis and biological evaluation of novel thiazolidinone derivatives as potential anti-inflammatory agents” (Eur J Med Chem, 2013):
Several values for one entry are separate records, joined by “and”; a condition that tells them apart may be missing. Equal values may be shown once. Activity calls are given as the source filed them. The rule behind the calls is not given here.

Experiments:
RAW264.7 [1] = assay: Cytotoxicity against mouse RAW264.7 cells assessed as cell viability at 20 uM after 48 hrs by MTT assay; format: cell-based; conditions: raw264.7, 48 h
Summary of the method: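 RAW264.7 cells seeded at 5000/well in 1640 medium with 5% heat-inactivated serum and grown 24 h before treatment. Compounds (DMSO stock) tested at 20 µM final for 48 h. MTT (5 mg/ml in 0.9% NaCl) added for 3 h, formazan dissolved in DMSO, absorbance read at 570 nm.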

RAW264.7 [2] = assay: Antiinflammatory activity in mouse RAW264.7 cells assessed as inhibition of LPS-induced IL6 release at 10 uM incubated for 2 hrs prior to LPS challenge measured after 22 hrs by ELISA relative to LPS-treated control; format: functional; conditions: for inhibition at 10 µM: Mus musculus, RAW264.7
Summary of the method: (§1)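 RAW 264.7 macrophages in DMEM with 10% heat-inactivated FBS, plated at 4.0×10⁵/plate overnight. Pretreated 2 h with compound at 10 µM (curcumin 10 µM as reference), then LPS 0.5 µg/ml for 22 h. Medium cytokine measured by mouse ELISA kit and normalized to cell-lysate total protein. Expressed as % of LPS control, mean ±SEM of 4 independent experiments.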

RAW264.7 [3] = assay: Antiinflammatory activity in mouse RAW264.7 cells assessed as inhibition of LPS-induced TNFalpha release at 10 uM incubated for 2 hrs prior to LPS challenge measured after 22 hrs by ELISA relative to LPS-treated control; format: functional; summary of the method: as §1
Mus musculus [4] = assay: Antiinflammatory activity in C57BL/6 mouse assessed as decrease in LPS-induced septic death at 15 mg/kg, ip administered 15 mins prior to LPS challenge measured every 1 day for 7 days relative to LPS-treated control; format: functional, organism-based; design: dose 15 mg/kg
Summary of the method: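 Male C57BL/6 mice, 18-22 g ([…]), acclimatized at least 7 days. Drug at 2 mg/mL in macrogol 15 hydroxystearate (5-10%) with or without MCT (0.5-2%), dosed i.p. 15 min before LPS (20 mg/kg i.v.). Vehicle controls received 10% solubilizer with 2% MCT. Survival recorded daily for 7 days, n=12 per group.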

Mus musculus [5] = assay: Antiinflammatory activity in LPS-treated C57BL/6 mouse assessed as survival rate at 15 mg/kg, ip administered 15 mins measured every 1 day for 7 days relative to LPS-treated control; format: functional; conditions: C57BL/6, ip, route intraperitoneal
Summary of the method: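 Male C57BL/6 mice (18-22 g, acclimatized ≥7 days) got LPS 20 mg/kg i.v. and drug 15 mg/kg i.p. either 15 min before or 15 min after. The drug was given at 2 mg/mL in macrogol 15 hydroxystearate (5-10% final), with or without MCT (0.5-2%), dissolved at 37 °C. Controls received vehicle. Survival was recorded daily for 7 days, with 12 mice per group.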

RAW264.7 [6] = assay: Antiinflammatory activity in mouse RAW264.7 cells assessed as inhibition of LPS-induced IL6 release incubated for 2 hrs prior to LPS challenge measured after 22 hrs by ELISA; format: functional, cell-based
Summary of the method: (§2)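 RAW 264.7 cells plated at 1.2×10⁶/plate overnight, pretreated 2 h at 0.3, 1.1, 3.3 and 10 µM, then stimulated with LPS 0.5 µg/ml for 22 h. Secreted cytokine quantified by ELISA and normalized to total cell protein, given as % of LPS control. IC50 derived from the concentration-response, 3-5 independent experiments.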

RAW264.7 [7] = assay: Antiinflammatory activity in mouse RAW264.7 cells assessed as inhibition of LPS-induced TNFalpha release incubated for 2 hrs prior to LPS challenge measured after 22 hrs by ELISA; format: functional, cell-based; summary of the method: as §2

## Cc1ccc(/C=c2\sc3n(c2=O)CCN=3)s1
RAW264.7 [1]
  Activity: Non-toxic
RAW264.7 [2]
  inhibition: Active
RAW264.7 [3]
  inhibition at 10 µM: > 50%

## O=c1/c(=C/c2ccccc2Cl)sc2n1CCN=2
RAW264.7 [1]
  Activity: Non-toxic
RAW264.7 [2]
  inhibition: Active
RAW264.7 [3]
  inhibition: Active

## CCOC(=O)C1=C(C)N=c2s/c(=C\c3ccccc3F)c(=O)n2C1c1ccccc1 (centres undefined)
RAW264.7 [1]
  Activity: Non-toxic
RAW264.7 [2]
  inhibition: Active
RAW264.7 [3]
  inhibition: Active

## O=c1/c(=C/c2c[nH]c3ccccc23)sc2ncnn12
RAW264.7 [1]
  Activity: Non-toxic
RAW264.7 [2]
  inhibition at 10 µM: > 50%
RAW264.7 [3]
  inhibition: Active

## Cn1cccc1/C=c1\sc2n(c1=O)CCN=2
RAW264.7 [1]
  Activity: Non-toxic
RAW264.7 [2]
  inhibition at 10 µM: > 50%
RAW264.7 [3]
  inhibition at 10 µM: > 50%

## O=c1/c(=C/c2cccs2)sc2nc3ccccc3n12
RAW264.7 [1]
  Activity: Non-toxic
RAW264.7 [2]
  inhibition: Active
RAW264.7 [3]
  inhibition: Active

## O=c1/c(=C/c2ccccc2Br)sc2nc3ccccc3n12
RAW264.7 [1]
  Activity: Non-toxic
RAW264.7 [2]
  inhibition: Active
RAW264.7 [3]
  inhibition: Active

## CCOC(=O)C1=C(C)N=c2s/c(=C\c3ccc(N4CCOCC4)cc3)c(=O)n2C1c1ccccc1 (centres undefined)
Mus musculus [4]
  Activity: inactive
Mus musculus [5]
  survival at 15 mg/kg: 70%
RAW264.7 [6]
  IC50: 0.83 µM
  inhibition: Dose-dependent effect
RAW264.7 [7]
  IC50: 4.17 µM
  inhibition: Dose-dependent effect
RAW264.7 [1]
  Activity: Non-toxic
RAW264.7 [2]
  inhibition at 10 µM: 92%
RAW264.7 [3]
  inhibition at 10 µM: 62%

## CCOC(=O)C1=C(C)N=c2s/c(=C\c3cccc(OC)c3O)c(=O)n2C1c1ccccc1 (centres undefined)
RAW264.7 [1]
  Activity: Non-toxic
RAW264.7 [2]
  inhibition: Active
RAW264.7 [3]
  inhibition: Active

## CCOC(=O)C1=C(C)N=c2s/c(=C\c3cccc4ccccc34)c(=O)n2C1c1ccccc1 (centres undefined)
RAW264.7 [1]
  Activity: Non-toxic
RAW264.7 [2]
  inhibition: Active
RAW264.7 [3]
  inhibition: Active

## COc1cc(/C=c2\sc3nc4ccccc4n3c2=O)ccc1O
RAW264.7 [1]
  Activity: Non-toxic
RAW264.7 [2]
  inhibition: Active
RAW264.7 [3]
  inhibition: Active

## O=c1/c(=C/c2ccccc2Br)sc2ncnn12
RAW264.7 [1]
  Activity: Non-toxic
RAW264.7 [2]
  inhibition at 10 µM: > 50%
RAW264.7 [3]
  inhibition at 10 µM: > 50%

## O=c1/c(=C/c2ccccc2Cl)sc2nc3ccccc3n12
RAW264.7 [1]
  Activity: Non-toxic
RAW264.7 [2]
  inhibition: Active
RAW264.7 [3]
  inhibition: Active

## CCOC(=O)C1=C(C)N=c2s/c(=C\c3ccc(C)cc3C)c(=O)n2C1c1ccccc1 (centres undefined)
RAW264.7 [1]
  Activity: Non-toxic
RAW264.7 [2]
  inhibition: Active
RAW264.7 [3]
  inhibition: Active

## Cc1ccc(/C=c2\sc3ncnn3c2=O)s1
RAW264.7 [1]
  Activity: Non-toxic
RAW264.7 [2]
  inhibition: Active
RAW264.7 [3]
  inhibition: Active

## O=c1/c(=C/c2ccc3ccccc3c2)sc2nc3ccccc3n12
RAW264.7 [1]
  Activity: Non-toxic
RAW264.7 [2]
  inhibition: Active
RAW264.7 [3]
  inhibition: Active

## COc1cccc(/C=c2\sc3ncnn3c2=O)c1OC
RAW264.7 [1]
  Activity: Non-toxic
RAW264.7 [2]
  inhibition: Active
RAW264.7 [3]
  inhibition: Active

## COc1ccccc1/C=c1\sc2nc3ccccc3n2c1=O
RAW264.7 [1]
  Activity: Non-toxic
RAW264.7 [2]
  inhibition: Active
RAW264.7 [3]
  inhibition: Active

## CCOc1ccc(Br)cc1/C=c1\sc2nc3ccccc3n2c1=O
RAW264.7 [1]
  Activity: Non-toxic
RAW264.7 [2]
  inhibition: Active
RAW264.7 [3]
  inhibition: Active

## O=c1/c(=C/c2ccccc2F)sc2nc3ccccc3n12
RAW264.7 [1]
  Activity: Non-toxic
RAW264.7 [2]
  inhibition: Active
RAW264.7 [3]
  inhibition: Active

## COc1ccc(/C=c2\sc3nc4ccccc4n3c2=O)cc1O
RAW264.7 [1]
  Activity: Non-toxic
RAW264.7 [2]
  inhibition: Active
RAW264.7 [3]
  inhibition: Active

## CCOC(=O)C1=C(C)N=c2s/c(=C\c3ccccc3Br)c(=O)n2C1c1ccccc1 (centres undefined)
RAW264.7 [1]
  Activity: Non-toxic
RAW264.7 [2]
  inhibition: Active
RAW264.7 [3]
  inhibition: Active

## Cc1ccc(/C=c2\sc3nc4ccccc4n3c2=O)c(C)c1
RAW264.7 [1]
  Activity: Non-toxic
RAW264.7 [2]
  inhibition: Active
RAW264.7 [3]
  inhibition: Active

## O=c1/c(=C/c2cccc(Cl)c2Cl)sc2nc3ccccc3n12
RAW264.7 [1]
  Activity: Non-toxic
RAW264.7 [2]
  inhibition: Active
RAW264.7 [3]
  inhibition: Active

## O=c1/c(=C/c2ccc(N3CCOCC3)cc2)sc2nc3ccccc3n12
RAW264.7 [1]
  Activity: Non-toxic
RAW264.7 [2]
  inhibition: Active
RAW264.7 [3]
  inhibition: Active

## O=c1/c(=C/c2ccccc2[N+](=O)[O-])sc2nc3ccccc3n12
RAW264.7 [1]
  Activity: Non-toxic
RAW264.7 [2]
  inhibition: Active
RAW264.7 [3]
  inhibition: Active

## O=c1/c(=C/c2ccc(N3CCOCC3)cc2)sc2ncnn12
RAW264.7 [1]
  Activity: Non-toxic
RAW264.7 [2]
  inhibition at 10 µM: > 50%
RAW264.7 [3]
  inhibition at 10 µM: > 50%

## CCOC(=O)C1=C(C)N=c2s/c(=C\c3ccc(C)s3)c(=O)n2C1c1ccccc1 (centres undefined)
RAW264.7 [1]
  Activity: Non-toxic
RAW264.7 [2]
  inhibition at 10 µM: > 50%
RAW264.7 [3]
  inhibition: Active

## Cc1ccc(/C=c2\sc3nc4ccccc4n3c2=O)s1
RAW264.7 [1]
  Activity: Non-toxic
RAW264.7 [2]
  inhibition: Active
RAW264.7 [3]
  inhibition: Active

## O=c1/c(=C/c2ccc(N3CCOCC3)cc2)sc2n1CCN=2
RAW264.7 [1]
  Activity: Non-toxic
RAW264.7 [2]
  inhibition at 10 µM: > 50%
RAW264.7 [3]
  inhibition: Active

## O=c1/c(=C/c2c[nH]c3ccccc23)sc2nc3ccccc3n12
RAW264.7 [1]
  Activity: Non-toxic
RAW264.7 [2]
  inhibition at 10 µM: > 50%
RAW264.7 [3]
  inhibition: Active

## CCOC(=O)C1=C(C)N=c2s/c(=C\c3cccn3C)c(=O)n2C1c1ccccc1 (centres undefined)
RAW264.7 [6]
  IC50: 6.39 µM
RAW264.7 [7]
  IC50: > 10 µM
RAW264.7 [1]
  Activity: Non-toxic
RAW264.7 [2]
  inhibition (INH): 50% and 87%
RAW264.7 [3]
  inhibition at 10 µM: 60%
